Laboratory results reported in ChEMBL document CHEMBL3102754, “3D-QSAR study of adamantyl N-benzylbenzamides as melanogenesis inhibitors” (Bioorg Med Chem Lett, 2014).

Tested on: B16
Test: Antimelanogenic activity in mouse B16 cells after 4 days by spectrophotometry
Format: functional, cell-based
Settings: B16, 96 h
Summary of the method: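 Cells seeded at 2 × 10^5 cells/mL and treated in triplicate, with medium changed daily. After 4 d of culture, cells lysed in 1 N NaOH and crude extract transferred for melanin content reading.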

SMILES	IC50
COc1ccc(OC)c(CNC(=O)c2cc(C34CC5CC(CC(C5)C3)C4)c(O)cc2O)c1	4.1 µM
COc1ccc(C(=O)NCc2ccc(O)cc2O)cc1C12CC3CC(CC(C3)C1)C2	1.4 µM
COc1cc(CNC(=O)c2ccc(OC)c(C34CC5CC(CC(C5)C3)C4)c2)cc(OC)c1	5.02 µM
O=C(NCc1cc(O)ccc1O)c1ccc(O)cc1O	24.2 µM
O=C(NCc1ccc(O)cc1O)c1ccc(O)c(C23CC4CC(CC(C4)C2)C3)c1	0.899 µM
O=C(NCc1ccc(O)c(O)c1)c1ccc(O)cc1	55 µM
COc1ccc(CNC(=O)c2cc(C34CC5CC(CC(C5)C3)C4)c(O)cc2O)c(OC)c1	3.69 µM
COc1ccc(CNC(=O)c2ccc(O)c(C34CC5CC(CC(C5)C3)C4)c2)cc1OC	3.86 µM
COc1ccc(C(=O)NCc2ccc(O)c(O)c2)c(OC)c1	8.99 µM
COc1cc(OC)c(C23CC4CC(CC(C4)C2)C3)cc1C(=O)NCCc1ccc(O)cc1	1.2 µM
COc1cc(CNC(=O)c2cc(C34CC5CC(CC(C5)C3)C4)c(O)cc2O)cc(OC)c1OC	2.94 µM
COc1cc(CNC(=O)c2ccc(O)c(C34CC5CC(CC(C5)C3)C4)c2)cc(OC)c1	4.44 µM
COc1ccc(C(=O)NCCc2ccc(O)c(O)c2)c(OC)c1	11 µM
O=C(NCc1ccc(O)cc1)c1cc(C23CC4CC(CC(C4)C2)C3)c(O)cc1O	1.23 µM
O=C(NCc1cc(O)ccc1O)c1cc(C23CC4CC(CC(C4)C2)C3)c(O)cc1O	0.729 µM
COc1ccc(CNC(=O)c2cc(C34CC5CC(CC(C5)C3)C4)c(O)cc2O)cc1OC	3.81 µM
COc1ccc(C(=O)NCCc2ccc(O)c(O)c2)cc1C12CC3CC(CC(C3)C1)C2	2.33 µM
COc1cc(O)c(C(=O)NCc2ccc(O)c(O)c2)cc1C12CC3CC(CC(C3)C1)C2	1.29 µM
COc1ccc(C(=O)NCCc2ccc(O)cc2)cc1C12CC3CC(CC(C3)C1)C2	3.41 µM
O=C(NCCc1ccc(O)c(O)c1)c1ccc(O)c(C23CC4CC(CC(C4)C2)C3)c1	2.09 µM
COc1ccc(CNC(=O)c2ccc(OC)c(C34CC5CC(CC(C5)C3)C4)c2)cc1OC	5 µM
COc1ccc(CNC(=O)c2cc(C34CC5CC(CC(C5)C3)C4)c(O)cc2O)c(O)c1	5.71 µM
COc1ccc(CCNC(=O)c2cc(C34CC5CC(CC(C5)C3)C4)c(O)cc2O)cc1OC	4.08 µM
COc1ccc(CCNC(=O)c2ccc(OC)c(C34CC5CC(CC(C5)C3)C4)c2)cc1OC	4.5 µM
O=C(NCc1ccc(O)c(O)c1)c1ccc(O)cc1O	8 µM
COc1cc(CNC(=O)c2cc(C34CC5CC(CC(C5)C3)C4)c(O)cc2O)cc(OC)c1	2.57 µM
O=C(NCCc1ccc(O)c(O)c1)c1cc(C23CC4CC(CC(C4)C2)C3)c(O)cc1O	4.33 µM
O=C(NCc1ccc(O)c(O)c1)c1ccc(O)c(C23CC4CC(CC(C4)C2)C3)c1	2.57 µM
COc1ccc(C(=O)NCCc2ccc(O)cc2)c(O)c1	5 µM
COc1ccc(C(=O)NCCc2ccc(O)c(O)c2)cc1	23 µM

The remaining compounds from weak to strong by IC50, led by results:

IC50	SMILES
75 µM	O=C(NCCc1ccc(O)c(O)c1)c1ccc(O)cc1
27 µM	COc1ccc(C(=O)NCCc2ccc(O)cc2)c(OC)c1
10 µM	COc1ccc(C(=O)NCc2ccc(O)c(O)c2)cc1
8 µM	COc1ccc(C(=O)NCc2ccc(O)c(O)c2)c(O)c1
5.41 µM	COc1ccc(OC)c(CNC(=O)c2ccc(O)c(C34CC5CC(CC(C5)C3)C4)c2)c1
3.14 µM	COc1ccc(OC)c(CNC(=O)c2ccc(OC)c(C34CC5CC(CC(C5)C3)C4)c2)c1
2.5 µM	O=C(NCc1ccc(O)c(O)c1)c1cc(C23CC4CC(CC(C4)C2)C3)c(O)cc1O
2.31 µM	COc1ccccc1CNC(=O)c1cc(C23CC4CC(CC(C4)C2)C3)c(O)cc1O
2.23 µM	COc1ccc(C(=O)NCc2ccc(O)c(O)c2)cc1C12CC3CC(CC(C3)C1)C2
1.92 µM	COc1cc(O)c(C(=O)NCCc2ccc(O)cc2)cc1C12CC3CC(CC(C3)C1)C2
1.25 µM	COc1cc(O)c(C(=O)NCCc2ccc(O)c(O)c2)cc1C12CC3CC(CC(C3)C1)C2
1.2 µM	O=C(NCc1ccc(O)cc1O)c1cc(C23CC4CC(CC(C4)C2)C3)c(O)cc1O
1.1 µM	O=C(NCCc1ccc(O)cc1)c1cc(C23CC4CC(CC(C4)C2)C3)c(O)cc1O
